Measured values as given in ChEMBL document CHEMBL5543163, “Druglike, 18F-labeled PET Tracers Targeting Fibroblast Activation Protein” (J Med Chem, 2024).
pIC50: −log10 of the molar value. Values belong to the compound of their own block, whether it stands above or below them.

Assays:
Prolyl endopeptidase FAP = biological target: T1, Prolyl endopeptidase FAP (Homo sapiens, UniProt Q12884); assay: Inhibition of FAP (unknown origin)
T1 sequence (Q12884 whole entry): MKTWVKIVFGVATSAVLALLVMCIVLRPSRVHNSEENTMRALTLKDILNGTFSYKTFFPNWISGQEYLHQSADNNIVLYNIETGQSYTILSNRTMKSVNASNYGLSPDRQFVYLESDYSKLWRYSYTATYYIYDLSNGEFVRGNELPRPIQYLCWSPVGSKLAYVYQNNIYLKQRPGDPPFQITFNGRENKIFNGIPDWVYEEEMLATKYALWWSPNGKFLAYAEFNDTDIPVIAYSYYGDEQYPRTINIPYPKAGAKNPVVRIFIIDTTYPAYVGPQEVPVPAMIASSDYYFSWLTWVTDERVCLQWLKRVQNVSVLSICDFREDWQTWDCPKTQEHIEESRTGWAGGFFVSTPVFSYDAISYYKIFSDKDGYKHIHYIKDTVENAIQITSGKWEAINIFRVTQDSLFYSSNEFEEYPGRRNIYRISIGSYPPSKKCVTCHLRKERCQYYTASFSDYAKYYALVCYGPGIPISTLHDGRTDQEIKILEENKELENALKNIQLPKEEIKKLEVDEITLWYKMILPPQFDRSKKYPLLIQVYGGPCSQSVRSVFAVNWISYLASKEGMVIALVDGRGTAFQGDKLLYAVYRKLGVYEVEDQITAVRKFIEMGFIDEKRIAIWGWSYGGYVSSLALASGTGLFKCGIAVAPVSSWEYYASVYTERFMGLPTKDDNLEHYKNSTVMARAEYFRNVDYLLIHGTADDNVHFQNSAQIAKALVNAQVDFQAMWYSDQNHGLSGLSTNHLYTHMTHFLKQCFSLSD

Prolyl endopeptidase = biological target: T2, Prolyl endopeptidase (Homo sapiens, UniProt P48147); assay: Inhibition of PREP (unknown origin)
T2 sequence (P48147 whole entry): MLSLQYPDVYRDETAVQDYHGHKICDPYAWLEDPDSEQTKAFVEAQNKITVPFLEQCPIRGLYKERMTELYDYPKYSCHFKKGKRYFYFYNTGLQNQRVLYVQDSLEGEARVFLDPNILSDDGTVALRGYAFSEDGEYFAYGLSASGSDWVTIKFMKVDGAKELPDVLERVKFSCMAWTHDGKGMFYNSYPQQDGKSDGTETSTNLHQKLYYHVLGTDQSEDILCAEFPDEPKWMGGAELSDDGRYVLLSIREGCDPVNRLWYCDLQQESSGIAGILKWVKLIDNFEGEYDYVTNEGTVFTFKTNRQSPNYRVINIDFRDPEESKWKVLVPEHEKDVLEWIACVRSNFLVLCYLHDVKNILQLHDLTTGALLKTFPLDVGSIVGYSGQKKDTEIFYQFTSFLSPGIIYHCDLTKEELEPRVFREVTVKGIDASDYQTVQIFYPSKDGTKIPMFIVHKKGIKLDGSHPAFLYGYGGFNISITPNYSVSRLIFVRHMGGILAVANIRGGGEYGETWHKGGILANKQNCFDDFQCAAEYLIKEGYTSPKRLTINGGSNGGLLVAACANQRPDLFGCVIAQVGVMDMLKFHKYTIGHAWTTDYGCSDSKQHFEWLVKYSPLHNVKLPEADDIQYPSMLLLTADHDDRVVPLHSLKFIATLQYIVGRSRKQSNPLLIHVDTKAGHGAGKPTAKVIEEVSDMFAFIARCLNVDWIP

[1] = Octanol/water partition coefficient, logD of compound at 74 kBq incubated for 2 mins by gamma counter method; type: physicochemical
Outline: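 Octanol and PBS phases were mixed and vortexed for 2 min, then centrifuged at 3,000 rpm for 10 min. Aliquots of 0.5 mL from each phase were γ-counted and corrected for mass and density. LogD was taken as log10 of the octanol/PBS radioactivity ratio.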

[2] = Stability in PBS assessed as compound remaining at 185 kBq measured upto 60 mins by radio-HPLC analysis; type: physicochemical; settings: read-out: Stability
Outline: (§1)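 Radiotracer was incubated at 37 °C for up to 60 min in PBS (0.01 M, pH 7.4) or in mouse plasma. Samples were deproteinized with an equal volume of cold ACN and centrifuged. The supernatant was analyzed by radio-HPLC with 30 s fractions γ-counted to give the intact fraction. Triplicates.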

[3] = Stability in CD1 mouse plasma assessed as compound remaining at 185 kBq measured upto 60 mins by radio-HPLC analysis; type: ADME, cell-free; settings: read-out: Stability; outline: as §1
[4] = Stability in PBS assessed as drug degradation at 185 kBq measured upto 60 mins by radio-HPLC analysis; type: physicochemical; settings: buffer, 1 h; outline: as §1
[5] = Stability in CD1 mouse plasma assessed as drug degradation at 185 kBq measured upto 60 mins by radio-HPLC analysis; type: ADME, cell-free; settings: 1 h; outline: as §1
[6] = Stability in female nude mouse harboring null mutation of CD1 antigen complex assessed as compound remaining at 5.1 to 7.4 MBq, iv measured at 60 mins by radio-HPLC analysis; type: ADME, organism-based; settings: in vivo, dose 5.1-7.4 MBq, read-out: Stability
Outline: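 Female CD1 nude mice received 5.1–7.4 MBq i.v. EDTA blood collected at 15, 30 and 60 min p.i. (n=3 per time point) was centrifuged to plasma, deproteinized with cold ACN and centrifuged. The supernatant was analyzed by radio-HPLC with 30 s fractions γ-counted to give the percent intact tracer.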

[7] = Drug uptake in blood of female nude mouse harboring null mutation of CD1 antigen complex at 5.1 to 7.4 MBq, iv measured after 15 to 60 mins by gamma counter analysis; type: ADME, organism-based; settings: in vivo, dose lower 5.1 MBq, time lower 15 min, dose upper 7.4 MBq, time upper 60 min
Outline: (§2)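 Female CD1 nude mice, 6–8 weeks old (20–25 g), received the radiotracer through the lateral tail vein. At 15, 30 and 60 min p.i. (n = 3 per time point) blood was drawn by cardiac puncture and the animals were euthanized. Organs were excised, weighed and γ-counted. Uptake is expressed as %ID/g.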

[8] = Drug uptake in liver of female nude mouse harboring null mutation of CD1 antigen complex at 5.1 to 7.4 MBq, iv measured after 15 to 60 mins by gamma counter analysis; type: ADME, organism-based; settings: in vivo, dose lower 5.1 MBq, time lower 15 min, dose upper 7.4 MBq, time upper 60 min; outline: as §2
[9] = Drug uptake in intestine of female nude mouse harboring null mutation of CD1 antigen complex at 5.1 to 7.4 MBq, iv measured after 15 to 60 mins by gamma counter analysis; type: ADME, organism-based; settings: in vivo, dose lower 5.1 MBq, time lower 15 min, dose upper 7.4 MBq, time upper 60 min; outline: as §2
[10] = Drug uptake in kidney of female nude mouse harboring null mutation of CD1 antigen complex assessed as increase in renal excretion at 5.1 to 7.4 MBq, iv measured after 15 to 60 mins by gamma counter analysis; type: ADME, organism-based; settings: in vivo, dose lower 5.1 MBq, time lower 15 min, dose upper 7.4 MBq, time upper 60 min; outline: as §2
[11] = Drug uptake in urinary bladder of female nude mouse harboring null mutation of CD1 antigen complex assessed as increase in renal excretion at 5.1 to 7.4 MBq, iv measured after 15 to 60 mins by gamma counter analysis; type: ADME, organism-based; settings: in vivo, dose lower 5.1 MBq, time lower 15 min, dose upper 7.4 MBq, time upper 60 min; outline: as §2
[12] = Drug uptake in large intestine of female nude mouse harboring null mutation of CD1 antigen complex assessed as increase in renal excretion at 5.1 to 7.4 MBq, iv measured at 60 mins by gamma counter analysis; type: ADME, organism-based; settings: in vivo, 1 h, dose 5.1-7.4 MBq; outline: as §2
[13] = Drug uptake in tumor of female nude mouse harboring null mutation of CD1 antigen complex xenografted with human U-87 MG cells at 5 to 7.4 MBq, iv measured at 60 mins by PET/CT analysis; type: ADME, organism-based, Neoplasm; settings: in vivo, 1 h, dose 5-7.4 MBq
Outline: (§3)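 U-87MG xenografts (5×10^6 cells, subcutaneous flank) were grown in female CD1 nude mice to about 200 mm3. Dynamic whole-body PET over 60 min p.i. was followed by CT. Images were reconstructed with OSEM 3D and expressed as %ID/mL to give time-activity curves. For blocking, the FAP inhibitor (5 mg/kg) was given via the tail vein 30 min before the tracer; n=4.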

[14] = Drug uptake in tumor of female nude mouse harboring null mutation of CD1 antigen complex xenografted with human U-87 MG cells at 5 to 7.4 MBq, iv pretreated with (S)-N-(2-(2-cyano-4,4-difluoropyrrolidin-1-yl)-2-oxoethyl)quinoline-4-carboxamide for 30 mins followed by radioligand addition and measured measured after 60 mins by PET/CT analysis; type: ADME, organism-based, Neoplasm; settings: in vivo, 1 h, dose 5-7.4 MBq; outline: as §3
[15] = Drug uptake in skull of female nude mouse harboring null mutation of CD1 antigen complex xenografted with human U-87 MG cells at 5 to 7.4 MBq, iv measured after 60 mins by gamma counter analysis; type: ADME, organism-based; settings: in vivo, 1 h, dose 5-7.4 MBq
[16] = Drug uptake in tibia of female nude mouse harboring null mutation of CD1 antigen complex xenografted with human U-87 MG cells at 5 to 7.4 MBq, iv measured after 60 mins by gamma counter analysis; type: ADME, organism-based; settings: in vivo, 1 h, dose 5-7.4 MBq
[17] = Ratio of drug level in tumor to muscle of female nude mouse harboring null mutation of CD1 antigen complex xenografted with human U-87 MG cells at 5 to 7.4 MBq, iv measured at 60 mins postinjection by gamma counter analysis; type: ADME, organism-based; settings: in vivo, 1 h, dose 5-7.4 MBq
Outline: (§4)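 Subcutaneous U-87MG xenografts (5×10^6 cells in DPBS, hind flank) were grown in female CD1 nude mice to about 200 mm3. After tail-vein radiotracer injection and a 60 min dynamic PET scan, tissues were harvested at 60 min p.i. and γ-counted (%ID/g). Tumor-to-tissue ratios are means ± SD of individual ratios, n=4 per tracer.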

[18] = Ratio of drug level in tumor to blood of female nude mouse harboring null mutation of CD1 antigen complex xenografted with human U-87 MG cells at 5 to 7.4 MBq, iv measured at 60 mins postinjection by gamma counter analysis; type: ADME, organism-based; settings: tumour, 1 h, dose 5-7.4 MBq; outline: as §4
[19] = Ratio of drug level in tumor to small intestine of female nude mouse harboring null mutation of CD1 antigen complex xenografted with human U-87 MG cells at 5 to 7.4 MBq, iv measured at 60 mins postinjection by gamma counter analysis; type: ADME, organism-based; settings: in vivo, 1 h, dose 5-7.4 MBq; outline: as §4
[20] = Ratio of drug level in tumor to liver of female nude mouse harboring null mutation of CD1 antigen complex xenografted with human U-87 MG cells at 5 to 7.4 MBq, iv measured at 60 mins postinjection by gamma counter analysis; type: ADME, organism-based; settings: in vivo, 1 h, dose 5-7.4 MBq; outline: as §4
[21] = Drug uptake in tumor of female nude mouse harboring null mutation of CD1 antigen complex xenografted with FAP-negative human HT-29 cells at 5 to 7.4 MBq, iv measured after 60 mins by autoradiography; type: ADME, organism-based, Neoplasm; settings: in vivo, 1 h, dose 5-7.4 MBq
Outline: (§5)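 Right after imaging and γ-counting, tumors from HT29 or U-87MG xenografts were snap-frozen and embedded in OCT. Sections of 100 µm were exposed overnight to phosphor screens. Non-blocked tumors were compared with tumors from mice pre-injected with the FAP inhibitor.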

[22] = Drug uptake in tumor of female nude mouse harboring null mutation of CD1 antigen complex xenografted with human U-87 MG cells at 5 to 7.4 MBq, iv measured after 60 mins by autoradiography; type: ADME, organism-based, Neoplasm; settings: in vivo, 1 h, dose 5-7.4 MBq; outline: as §5
[23] = Drug uptake in tumor of female nude mouse harboring null mutation of CD1 antigen complex xenografted with human U-87 MG cells with increased FAP positive tumor area at 5 to 7.4 MBq, iv measured after 60 mins by immunohistochemistry analysis; type: ADME, organism-based, Neoplasm; settings: in vivo, 1 h, dose 5-7.4 MBq
[24] = Drug uptake in tumor of female nude mouse harboring null mutation of CD1 antigen complex xenografted with human HT-29 cells with decreased FAP positive tumor area at 5 to 7.4 MBq, iv measured after 60 mins by immunohistochemistry analysis; type: ADME, organism-based, Neoplasm; settings: in vivo, 1 h, dose 5-7.4 MBq
[25] = Drug uptake in bone structures of female nude mouse harboring null mutation of CD1 antigen complex xenografted with human U-87 MG cells at 5 to 7.4 MBq, iv measured after 60 mins by gamma counter analysis; type: ADME, organism-based, Bone element; settings: in vivo, 1 h, dose 5-7.4 MBq

pIC50 (Prolyl endopeptidase FAP): 9.10 | pIC50 (Prolyl endopeptidase): 5.77
Compound: CN(CC(=O)O)C1(CCCCNCCNc2c(NCCCCOc3ccc4nccc(C(=O)NCC(=O)N5CC(F)(F)C[C@H]5C#N)c4c3)c(=O)c2=O)CN(CC(=O)O)CCN(CC(=O)O)C1

logD at 2 min [1]: -1.77 | remaining at 1 h, 185 kBq [2]: > 70% | remaining at 1 h, 185 kBq [3]: > 70% | Stability [4]: Stable | Stability [5]: Stable | remaining at 1 h [6]: 56.5% | Drug uptake [7]: 0.24 % ID/g | Drug uptake [8]: Active | Drug uptake [9]: Active | Drug uptake [10]: Active | Drug uptake [11]: Active | Drug uptake [12]: 0.38 % ID/g | Drug uptake [13]: 10.16 %ID/ml | Drug uptake [14]: Not Active | Drug uptake [15]: Active | Drug uptake [16]: 4.33 % ID/g | Ratio [17]: 6.54 | Ratio [18]: 6.35 | Ratio [19]: 2.43 | Ratio [20]: 4.77 | Drug uptake [21]: Active | Drug uptake [22]: Active | Drug uptake [23]: Active | Drug uptake [24]: Not Active | Drug uptake [25]: Active
Compound: [2H]C([2H])([18F])[N+](C)(C)CCCOc1ccc2nccc(C(=O)NCC(=O)N3CC(F)(F)C[C@H]3C#N)c2c1
